Reference: paper PMC4166030 (Bioconjugate Chemistry, 2014)

Tested on: KRAS2 G12D RNA
Test: CD thermal melting of TO-PNA-peptide:RNA duplexes
Format: binding
Procedure, shortened: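 Gel-purified synthetic RNA 20mers were annealed with the test compound at 1 μM each (final) in sodium phosphate, 1.0 M NaCl, 5 mM EDTA, pH 7.2, by heating at 95 °C for 10 min and then cooling for 10 min. CD at 265 nm was tracked over a 25→95 °C ramp at 0.5 °C/min, with baseline slopes subtracted. Tm was taken as the first-derivative maximum (two-state model); n = 3, ± SD.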

GCCATOTCAGCTCC-AEEA-D(Cys-Ser-Lys-Cys) (disulfide) [TO2]
Tm decrease relative to TO1 (12mer) KRAS2 G12D duplex: 2 °C
